How the values were obtained:
[1] = Effect on body mass in LmnaH222P/H222P mouse model of cardiomyopathy at 3 mg/kg/day, po administered 6 days per week via gavage starting from 14 weeks of age up to 20 weeks of age (reference value: 23.19 +/- 0.43); assay type: ADME, organism-based, Heart; details: in vivo
[2] = Effect on body mass in LmnaH222P/H222P mouse model of cardiomyopathy at 6 mg/kg/day, po administered 6 days per week via gavage starting from 14 weeks of age up to 20 weeks of age (reference value: 23.19 +/- 0.43); assay type: ADME, organism-based, Heart; details: in vivo
Mus musculus [3] = assay: Toxicity in LmnaH222P/H222P mouse model of cardiomyopathy assessed as serum alkaline phosphatase activity at 3 mg/kg/day, po administered 6 days per week via gavage starting from 14 weeks of age up to 20 weeks of age (reference value: 91.5 +/- 6.99 U/L); assay type: organism-based, Heart; details: in vivo
Mus musculus [4] = assay: Toxicity in LmnaH222P/H222P mouse model of cardiomyopathy assessed as serum alkaline phosphatase activity at 6 mg/kg/day, po administered 6 days per week via gavage starting from 14 weeks of age up to 20 weeks of age (reference value: 91.5 +/- 6.99 U/L); assay type: organism-based, Heart; details: in vivo
Mus musculus [5] = assay: Toxicity in LmnaH222P/H222P mouse model of cardiomyopathy assessed as serum alanine aminotransferase activity at 3 mg/kg/day, po administered 6 days per week via gavage starting from 14 weeks of age up to 20 weeks of age (reference value: 56 +/- 10.55 U/L); assay type: organism-based, Heart; details: in vivo
Mus musculus [6] = assay: Toxicity in LmnaH222P/H222P mouse model of cardiomyopathy assessed as serum alanine aminotransferase activity at 6 mg/kg/day, po administered 6 days per week via gavage starting from 14 weeks of age up to 20 weeks of age (reference value: 56 +/- 10.55 U/L); assay type: organism-based, Heart; details: in vivo
Mus musculus [7] = assay: Toxicity in LmnaH222P/H222P mouse model of cardiomyopathy assessed as total bilirubin content in serum at 3 mg/kg/day, po administered 6 days per week via gavage starting from 14 weeks of age up to 20 weeks of age (reference value: 0.36 +/- 0.02 mg/L); assay type: organism-based, Heart; details: in vivo
Mus musculus [8] = assay: Toxicity in LmnaH222P/H222P mouse model of cardiomyopathy assessed as total bilirubin content in serum at 6 mg/kg/day, po administered 6 days per week via gavage starting from 14 weeks of age up to 20 weeks of age (reference value: 0.36 +/- 0.02 mg/L); assay type: organism-based, Heart; details: in vivo
Mus musculus [9] = assay: Toxicity in LmnaH222P/H222P mouse model of cardiomyopathy assessed as serum amylase activity at 3 mg/kg/day, po administered 6 days per week via gavage starting from 14 weeks of age up to 20 weeks of age (reference value: 1102 +/- 53.63 U/L); assay type: organism-based, Heart; details: in vivo
Mus musculus [10] = assay: Toxicity in LmnaH222P/H222P mouse model of cardiomyopathy assessed as serum amylase activity at 6 mg/kg/day, po administered 6 days per week via gavage starting from 14 weeks of age up to 20 weeks of age (reference value: 1102 +/- 53.63 U/L); assay type: organism-based, Heart; details: in vivo
Mus musculus [11] = assay: Toxicity in LmnaH222P/H222P mouse model of cardiomyopathy assessed as blood urea nitrogen level at 3 mg/kg/day, po administered 6 days per week via gavage starting from 14 weeks of age up to 20 weeks of age (reference value: 17.98 +/- 0.94 mg/dl); assay type: organism-based, Heart; details: in vivo
Mus musculus [12] = assay: Toxicity in LmnaH222P/H222P mouse model of cardiomyopathy assessed as blood urea nitrogen level at 6 mg/kg/day, po administered 6 days per week via gavage starting from 14 weeks of age up to 20 weeks of age (reference value: 17.98 +/- 0.94 mg/dl); assay type: organism-based, Heart; details: in vivo
Mus musculus [13] = assay: Toxicity in LmnaH222P/H222P mouse model of cardiomyopathy assessed as serum creatinine level at 3 mg/kg/day, po administered 6 days per week via gavage starting from 14 weeks of age up to 20 weeks of age (reference value: 0.45 +/- 0.01 mg/dl); assay type: organism-based, Heart; details: in vivo
Mus musculus [14] = assay: Toxicity in LmnaH222P/H222P mouse model of cardiomyopathy assessed as serum creatinine level at 6 mg/kg/day, po administered 6 days per week via gavage starting from 14 weeks of age up to 20 weeks of age (reference value: 0.45 +/- 0.01 mg/dl); assay type: organism-based, Heart; details: in vivo
Mus musculus [15] = assay: Toxicity in LmnaH222P/H222P mouse model of cardiomyopathy assessed as ratio of blood urea nitrogen to serum creatinine at 3 mg/kg/day, po administered 6 days per week via gavage starting from 14 weeks of age up to 20 weeks of age (reference value: 20.14 +/- 1.25); assay type: organism-based, Heart; details: in vivo
Mus musculus [16] = assay: Toxicity in LmnaH222P/H222P mouse model of cardiomyopathy assessed as ratio of blood urea nitrogen to serum creatinine at 6 mg/kg/day, po administered 6 days per week via gavage starting from 14 weeks of age up to 20 weeks of age (reference value: 20.14 +/- 1.25); assay type: organism-based, Heart; details: in vivo
Mus musculus [17] = assay: Hepatotoxicity in LmnaH222P/H222P mouse model of cardiomyopathy assessed as hepatocyte necrosis at 3 to 6 mg/kg/day, po administered 6 days per week via gavage starting from 14 weeks of age up to 20 weeks of age by hematoxylin and eosin staining based assay; assay type: toxicity, organism-based; details: hepatocytes
In short: (§1)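 Liver, kidney and spleen from male Lmna H222P/H222P mice given vehicle or 3 or 6 mg/kg/day by gavage 6 days/week from 14 to 20 weeks. Tissues were fixed in 4% formaldehyde for 48 h, paraffin-embedded, sectioned at 5 μm and stained with hematoxylin and eosin. Findings were recorded for each individual sample.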

Mus musculus [18] = assay: Hepatotoxicity in LmnaH222P/H222P mouse model of cardiomyopathy assessed as inflammation at 3 to 6 mg/kg/day, po administered 6 days per week via gavage starting from 14 weeks of age up to 20 weeks of age by hematoxylin and eosin staining based assay; assay type: toxicity, organism-based; details: in vivo; in short: as §1
Mus musculus [19] = assay: Hepatotoxicity in LmnaH222P/H222P mouse model of cardiomyopathy assessed as cholestasis at 3 to 6 mg/kg/day, po administered 6 days per week via gavage starting from 14 weeks of age up to 20 weeks of age by hematoxylin and eosin staining based assay; assay type: toxicity, organism-based; details: in vivo; in short: as §1
Mus musculus [20] = assay: Nephrotoxicity in LmnaH222P/H222P mouse model of cardiomyopathy assessed as glomeruli abnormalities at 3 to 6 mg/kg/day, po administered 6 days per week via gavage starting from 14 weeks of age up to 20 weeks of age by hematoxylin and eosin staining based assay; assay type: toxicity, organism-based; details: in vivo; in short: as §1
Mus musculus [21] = assay: Nephrotoxicity in LmnaH222P/H222P mouse model of cardiomyopathy assessed as interstitial nephritis at 3 to 6 mg/kg/day, po administered 6 days per week via gavage starting from 14 weeks of age up to 20 weeks of age by hematoxylin and eosin staining based assay; assay type: toxicity, organism-based; details: in vivo; in short: as §1
Mus musculus [22] = assay: Toxicity in LmnaH222P/H222P mouse model of cardiomyopathy assessed as appearance of hemosiderin-laden macrophages in spleen at 3 to 6 mg/kg/day, po administered 6 days per week via gavage starting from 14 weeks of age up to 20 weeks of age by hematoxylin and eosin staining based assay; assay type: organism-based; details: in vivo; in short: as §1
Mus musculus [23] = assay: Protective activity in LmnaH222P/H222P mouse model of cardiomyopathy assessed as mean survival days at 3 mg/kg, po administered 6 days per week via gavage starting from 10 weeks of age continued up to mouse death (reference value: 202 day); assay type: functional, Heart
Mus musculus [24] = assay: Protective activity in LmnaH222P/H222P mouse model of cardiomyopathy assessed as mean survival days at 6 mg/kg, po administered 6 days per week via gavage starting from 10 weeks of age continued up to mouse death (reference value: 202 day); assay type: functional, Heart
[25] = biological target: Dual specificity mitogen-activated protein kinase kinase; MEK1/2 (Homo sapiens, UniProt P36507+Q02750); assay: Inhibition of MEK1/2 in human HT-29 cells assessed as reduction in cell proliferation after 72 hrs by CellTiter-Glo assay; assay type: cell-based
In short: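 HT-29 cells were plated at 2,000/well in DMEM or RPMI with 10% FBS and left overnight at 37°C, 5% CO2. Medium was replaced with compound at 3-fold dilutions from 3.3 µM to 4.5 nM. After 72 h, viability was read by CellTiter-Glo luminescence and IC50 calculated.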

Compound: O=S1(=O)Nc2c(cc(F)c(F)c2Nc2ccc(I)cc2F)OCC(O)C(O)CC12CC2 (single isomer, unassigned; form 1)
- Activity [1]: 24.06
- Activity [2]: 22.93
- Activity (Mus musculus [3]): 104.5 U/L
- Activity (Mus musculus [4]): 113 U/L
- Activity (Mus musculus [5]): 69.6 U/L
- Activity (Mus musculus [6]): 69.6 U/L
- Activity (Mus musculus [7]): 0.32 mg/L
- Activity (Mus musculus [8]): 0.37 mg/L
- Activity (Mus musculus [9]): 1372 U/L
- Activity (Mus musculus [10]): 1086 U/L
- Activity (Mus musculus [11]): 18.04 mg/dL
- Activity (Mus musculus [12]): 19.12 mg/dL
- Activity (Mus musculus [13]): 0.46 mg/dL
- Activity (Mus musculus [14]): 0.46 mg/dL
- Ratio (Mus musculus [15]): 19.66
- Ratio (Mus musculus [16]): 20.77
- Activity (Mus musculus [17]): Non-Toxic
- Activity (Mus musculus [18]): Non-Toxic
- Activity (Mus musculus [19]): Non-Toxic
- Activity (Mus musculus [20]): Non-Toxic
- Activity (Mus musculus [21]): Non-Toxic
- Activity (Mus musculus [22]): Non-Toxic
- MSD (Mus musculus [23]): 225 days
- MSD (Mus musculus [24]): 225 days
- IC50 [25]: 16 nM

Reference: ChEMBL document CHEMBL3875205, “Macrocyclic MEK1/2 inhibitor with efficacy in a mouse model of cardiomyopathy caused by lamin A/C gene mutation” (Bioorg Med Chem, 2017)
